Compound activity deposited in PubChem by Broad Institute.
aSyn 5UTR inh: MLPCN primary screen, SNCA 5' untranslated region. alpha-synuclein 5'UTR reporter, inhibitor activity. inhibition, % (tested at 7.5 µM). actives 0.82% (n = 300,000); in the data active = inhibition above about 60%; inconclusive = no clear call, values can overlap the other calls;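 note: H4 neuroglioblastoma cells stably carrying SNCA 5'UTR luciferase fusion; 0% = DMSO wells and 100% = positive control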
EWS-Fli inh: EWS/Fli-driven NR0B1 reporter inhibitors, primary screen, A673 cells, NR0B1 luciferase, luminescence, MLPCN library; actives 0.67% (n = 350,000); inhibition, % at 12.6 µM; viability-normalised;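 active = mean inhibition of at least 50% after viability correction, with every replicate also passing that limit; inconclusive = mean reaches 50% but only one of two replicates passes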;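 note: firefly luciferase signal divided by Alamar Blue viability fluorescence both relative to DMSO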
FN deposition inh: inhibitors of fibronectin matrix deposition, primary screen, AH1F cells, Alexa488-fibronectin fluorescence, plate reader; AH1F fibroblasts, overnight; inhibition, % at 12.6 µM; actives 0.086% (n = 350,000); AID 743247, 2014;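 active = mean inhibition across replicates of 30% or more, regardless of how many single replicates reach that level; inconclusive = mean under 30% yet at least half of replicates reach 30%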;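 note: positive control wells lacked labelled fibronectin entirely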
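Material – AH1F fibroblast monolayer, labelled fibronectin deposition · Reagent – labelled fibronectin 24 nM · Timing – 1 h adhesion, overnight exposure · Measured by – fluorescence at 485 nm excitation, 525 nm emission · Read-out – inhibition of fibronectin deposition signal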
LMP1 NFkB inh: EBV LMP1-driven NF-kappaB luciferase reporter inhibitors, primary screen, cell-based, luminescence, single point. AID 504558, 2011. inhibition, % at 12.5 µM. actives 0.69% (n = 350,000). LMP1-induced NF-kappaB luciferase reporter cells; in the data active = inhibition above about 41%; inconclusive = no clear call, values can overlap the other calls;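 note: 0% = neutral control wells and 100% = reference inhibitor control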
Shn3 inh set2: reduction of Shn3 3'UTR firefly luciferase signal, primary screen, Schnurri-3 inhibitor project, cell-based, Clone20 osteoblasts, set 2; Clone20 osteoblast Shn3 3'UTR firefly luciferase, 24 h; inhibition, % at 12.5 µM; actives 0.52% (n = 360,000); AID 588674, 2011;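 active = mean inhibition of at least 75% with every replicate also reaching 75%; inconclusive = mean inhibition at least 75% but some replicate below; inactive = mean inhibition below 75%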;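 note: 0% = median of neutral control wells and 100% = pilot-screen positive control compound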
PAX8 inh HTS: inhibitors of PAX8-driven TPO luciferase reporter, primary screen, RMG-I cells, single concentration. SteadyGlo, 24 h. inhibition, % at 12.6 µM. actives 1.2% (n = 360,000). AID 652154, 2013;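 active = mean replicate inhibition at least 60% with every replicate also reaching 60%; inconclusive = only one of the two criteria is met; inactive = mean below 60% and not all replicates reaching 60%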;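 note: luciferase light reporting Pax8 driven TPO promoter activity; plate controls were median of neutral control wells for no effect and mitoxantrone controls for full effect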
An asterisk follows results filed as active; ? = inconclusive; · = not tested or not shown; ! = a repeat was not active. Compounds with a hit are over-represented: about 2.1% of the library has one in this group of screens.

SMILES | aSyn 5UTR inh | EWS-Fli inh | FN deposition inh | LMP1 NFkB inh | Shn3 inh set2 | PAX8 inh HTS
C[C@@H]1CN([C@@H](C)CO)C(=O)CCCn2nncc2CO[C@H]1CN(C)S(=O)(=O)c1ccc(Cl)cc1 | · | 1 | 10 | -2 | -8 | 102*!
S=C1SCN(Cc2ccccn2)CN1Cc1ccco1 | · | · | -9 | 25 | 2 | ·
COc1ccc(NC(=O)c2nn(C34CC5CC(CC(C5)C3)C4)cc2[N+](=O)[O-])cc1 | -1 | 0 | 5 | 8 | -5 | 128*
Cc1cccc(C(=O)N2CCCC(Nc3ccc(C)c(C)c3)C2)n1 (stereo unspecified) | -5 | · | 2 | 2 | -1 | 4
O=C(Nc1ccccc1)Nc1cccc(Cl)c1 | · | · | -9 | -12 | 3 | ·
CC(C)N1C(=O)S/C(=C\c2ccc(-c3ccc(Cl)c(C(=O)O)c3)o2)C1=O | -128 | -42 | -1 | -22 | -73 | -41
CCCC(=O)NC(c1ccco1)c1cc([N+](=O)[O-])c2cccnc2c1O (stereo unspecified) | -15 | 20 | 10 | -3 | 1 | 14
CC[C@H]1CN2CCc3cc(OC)c(OC)cc3C2C[C@@H]1C[C@H]1NCCc2cc(OC)c(OC)cc21 (stereo partly specified) | · | 59* | 19 | 88* | 97* | 111*
C[C@@H]1CCCCO[C@H](CN(C)Cc2ccc(C(F)(F)F)cc2)[C@H](C)CN([C@H](C)CO)C(=O)c2cc(NS(=O)(=O)c3ccc(Cl)cc3)ccc2O1 | · | 11 | 3 | · | · | 99*
O=C(NC1CCCC1)N1CC(=O)N2[C@H](CO)[C@@H](c3ccc(-c4cccnc4)cc3)[C@@H]2C1 | · | 2 | · | · | · | ·
N#C[C@@H]1[C@@H](c2ccc(C#Cc3ccc(F)cc3)cc2)[C@H](CO)N1C(=O)C1CCCC1 | · | 5 | -6 | · | · | 34
O=C(c1ccccc1)N1C(=O)C(c2ccccc2)Oc2ccccc21 (stereo unspecified) | 82* | 3 | -2 | 4 | 9 | -3
COc1ccc(/C=C2\SC(=N)N(c3nccs3)C2=O)cc1OC | 65* | 13 | 4 | 11 | 9 | 22
CNc1ccc(Br)cc(C(=O)/C=C/c2ccc(Cl)cc2Cl)c1=O | -45 | 25 | 4 | 18 | -6 | 66*
CCCC(=O)Nc1ccc2c(c1)C(=O)N(C)[C@H]1CC[C@@H](CC(=O)NCC3CC3)O[C@@H]1CO2 | · | -7 | -18 | · | · | -9
CCOC1=C2[C@H](c3ccccc3)N(S(=O)(=O)c3ccc(C)cc3)C(C(C)(C)C)[C@H]2C(C#N)(C#N)C(C#N)(C#N)C1 (stereo partly specified) | · | 10 | · | · | 87* | 55
CN1c2ccc(Br)cc2[C@@H]2[C@@H](CCN2C(=O)C2CCOCC2)[C@H]1CO | · | -4 | -4 | · | · | -8
COc1ccc(C(=O)NNC(=O)c2cccc(S(=O)(=O)N3CCOCC3)c2)cc1 | · | -16 | 1 | -2 | 96* | -14
COc1cccc(S(=O)(=O)N2CC[C@H]3[C@H](CO)Nc4ccc(-c5ccc(C#N)cc5)cc4[C@H]32)c1 | · | 3 | 19 | · | · | 10
COCC(=O)N1C[C@@H](C)[C@H](OC)CN(C)C(=O)c2ccc(NC(=O)c3ccc(F)cc3)cc2OC[C@@H]1C | · | -13 | 15 | · | · | -5
COc1ccccc1S(=O)(=O)N1CC[C@@H]2[C@H]1c1cc(-c3ccccc3)ccc1N(C)[C@H]2CO | · | 6 | 1 | · | · | -1
COc1ccc(S(=O)(=O)Nc2ccc3c(c2)C(=O)N([C@H](C)CO)C[C@H](C)[C@H](CN(C)S(=O)(=O)c2ccc(F)cc2)OCCCC[C@H](C)O3)cc1 | · | 10 | · | · | · | 77*
O=C(c1ccc(F)cc1)N1C[C@@H]2N[C@H](C1)C2c1ccc(-c2ccccc2F)cc1 (stereo partly specified) | · | 3 | 3 | · | · | 9
C[C@@H]1CN([C@@H](C)CO)C(=O)Cc2cc(NC(=O)Nc3ccc(C(F)(F)F)cc3)ccc2O[C@H]1CN(C)C(=O)NC1CCCCC1 | · | 39 | · | · | · | 80*
Cc1ccc(NC(=O)c2ccc([N+](=O)[O-])o2)cc1S(=O)(=O)N1CCOCC1 | -24 | 49 | · | -53 | 60 | 84*
SMILES | aSyn 5UTR inh | EWS-Fli inh | FN deposition inh | LMP1 NFkB inh | Shn3 inh set2 | PAX8 inh HTS
COc1ccc(CN(C)C[C@@H]2OCCCC[C@H](C)Oc3ccc(NS(=O)(=O)c4ccc(C)cc4)cc3C(=O)N([C@@H](C)CO)C[C@@H]2C)cc1 | · | -4 | · | · | · | 18
COc1ccc(-c2cnc3c(NC(C)=O)cc(-c4cc(F)ccc4OC)cn23)cc1OC | · | 54* | -2 | · | 14 | 27
C[C@@H]1CCCCO[C@H](CN(C)Cc2ccc(Cl)c(Cl)c2)[C@H](C)CN([C@@H](C)CO)C(=O)c2cc(NS(=O)(=O)c3ccc(Cl)cc3)ccc2O1 | · | 5 | 4 | · | · | 95*
O=C(Nc1nc(-c2ccccc2)cs1)C1COc2ccccc2O1 (stereo unspecified) | -31 | · | · | 0 | -11 | ·
On1ccccc1=S | · | 52* | 13 | -23 | 83 | 100*
COc1ccc(C2=Nn3c(nnc3-c3ccncc3)SC2)cc1OC | 72* | · | -1 | 10 | 1 | ·
CCOc1cc(/C=C2\CN(CC)C/C(=C\c3ccc(O)c(OCC)c3)C2=O)ccc1O | 102* | 61* | 1 | -111 | 97* | 13
CC(C)C(NC(=O)CN1C(=O)c2ccccc2S1(=O)=O)C(C)C | -6 | -4 | -3 | 0 | 2 | -12
COc1cc(/C=C/c2cc[n+](C)cc2)ccc1OCC(=O)Nc1ccc(Cl)c(Cl)c1 | -43 | -5 | -5 | 2 | -16 | 110*
O=C(C[C@@H]1C[C@@H]2c3cc(NC(=O)CC4CC4)ccc3O[C@@H]2[C@@H](CO)O1)NCc1ccc2c(c1)OCO2 | · | -13 | 7 | · | · | -8
COc1ccc(-c2c[n+]3c(n2-c2ccc(C)cc2)CCCCC3)cc1 | 1 | 24 | 3 | 0 | · | 99*
